# The full list was thinned out, with hits kept by preference.
# UPR CHOP act = apoptotic UPR (CHOP) activation; AID 449763; CHO-CHOP luciferase reporter, luminescence; percent of tunicamycin response over DMSO baseline; activation, % at 10 µM; 330,000 tested, 0.34% active;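 active = at 10 µM dose, activation of 40% or more, normalized to positive control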;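 note: 100% = tunicamycin at 10 µg/mL and 0% = DMSO alone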
#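 System: CHO-CHOP luciferase reporter cell line | Buffer or medium: F12 medium containing 10% fetal bovine serum | Doses: One dose, 10 µM in 0.5% DMSO | Times: 6 h compound exposure at 37 °C after overnight seeding | Signal: Luciferase luminescence | Read-out: % activation vs tunicamycin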
# VLA-4 inh = inhibition in a human VLA-4 binding assay. P13612. VLA-4 expressing cells, ligand binding flow cytometry. inhibition, % (about 7 µM as worked out from the volumes in the protocol). 330,000 tested, 0.2% active. AID 2557; in the data active = inhibition above about 50%
# XBP1 UPR activ = adaptive UPR (XBP1) activation; 330,000 tested, 0.33% active; CHO-XBP1 luciferase reporter, IRE1-XBP1 UPR activation, luminescence; percent of tunicamycin response, DMSO as zero; activation, % at 20 µM;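 active = versus positive control, 20 µM dose yields 30% or more activation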;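 note: 100% = tunicamycin at 10 µg/mL and 0% = DMSO only wells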
#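 assay system = CHO-XBP1 luciferase reporter cells | amount = 1000 cells/well | buffer or medium = F12 plus 10% FBS | compound dosing = single point, 20 µM final compound, 1% DMSO | incubation = 16-18 h cell attachment at 37 °C, then 6 h compound exposure | detection = Steady-Glo luminescence read | controls = tunicamycin 10 µg/mL and vehicle-only wells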
# CHOP inhibitor = CHOP inhibition in unfolded protein response; inhibition, % at 10 µM; AID 2732; CHO-K1 CHOP-promoter luciferase, tunicamycin-induced, 15-18 h; 220,000 tested, 3.8% active;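 active = compounds that reduced the stress-induced luciferase reporter signal by more than about 70% of percent inhibition, limit read from the data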;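 note: 0% = tunicamycin plus vehicle and 100% = wells without tunicamycin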
# Beta2AR agonist = human beta-2 adrenergic receptor agonism by FAP | P07550 | Am2.2-beta2AR cells, FAP receptor internalization, flow cytometry | response, % (no concentration beside the values) | 340,000 tested, 0.43% active | AID 504454;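 active = response above a set limit, near 3 SD of response in nonfluorescent compounds, cut at about 42% in these data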
# Starred values were filed as active, the others as inactive; nt = not tested or not shown.
SMILES,UPR CHOP act,VLA-4 inh,XBP1 UPR activ,CHOP inhibitor,Beta2AR agonist
CC(C)(C)c1cc(=O)n(-c2ccccc2)[nH]1,nt,-1.9,nt,70.0*,10.8
COc1ccc(NC(=O)c2cc3n(n2)C(C(F)(F)F)CC(c2ccc4c(c2)OCO4)N3)cc1OC (centres undefined),-0.1,-2.2,-2.8,62.4,4.6
COc1ccc(NC(=O)c2cccc([N+](=O)[O-])c2)cc1,0.4,5.8,2.4,-6.7,-13.0
CN(C)S(=O)(=O)c1cccc(-c2csc(=Nc3ccccc3)n2CCCN2CCOCC2)c1,1.1,1.0,0.9,18.8,6.1
Cc1cc(N=Cc2c(O)n(-c3ccc4c(c3)OCO4)c(=O)c3ccccc23)ccn1,1.1,-3.3,-0.7,93.8*,2.6
COc1ccc(C(=O)NCCNc2nc3ccc(C)cc3cc2C#N)cc1,0.0,-8.9,0.1,nt,8.0
Cc1cc(C)c(S(=O)(=O)NC2CC(C)(C)NC(C)(C)C2)cc1Br,3.4,5.3,0.8,nt,-8.0
Cc1cc(C)nc(Nc2ncc(O)n2-c2ccc(C)c(Cl)c2)n1,2.4,-2.4,0.7,80.0*,0.6
Cc1cccc(C)c1OCc1nnc(NC(=O)CSc2ccc(Cl)cc2)s1,1.9,12.3,-0.1,82.9*,5.8
COC(=O)c1cccc(NC(=O)CN2CCOCC2)c1,0.5,-3.3,2.3,71.7*,-0.7
O=C(OC(C(=O)NCc1ccco1)C(OC(=O)c1ccccc1)C(=O)NCc1ccco1)c1ccccc1 (centres undefined),0.2,-12.7,-1.5,94.3*,-35.9
CC(C)(C)NC(=O)C(=O)N/N=C/c1ccc(Br)cc1,2.1,-0.5,4.2,16.5,-0.3
Cc1cc(C)cc(-n2ccnc2SCC(=O)Nc2ccc3c(c2)OCCO3)c1,-1.8,11.0,-1.4,83.6*,-0.5
O=C(CSc1nc(-c2ccccc2)cc(C(F)(F)F)n1)N1CCOCC1,1.3,1.3,0.0,-3.4,-11.7
O=C(COC(=O)COc1ccc(Cl)cc1Br)NC1CC1,0.3,-4.0,1.7,nt,1.3
CC(=O)Nc1cccc(C(=O)/C=C/c2ccc(F)cc2)c1,5.7,18.2,8.5,-148.0,54.2*
COC(=O)C1=C[C@@H](C(=O)OC)[C@@H]2C3=C(C(=O)C2(C)C)[C@H](c2ccccc2)[C@@H]2C(=O)N(C)C(=O)[C@@H]2[C@@H]3C1,-0.6,10.5,0.7,nt,-2.2
Cc1cc(C(=O)N2CCN(c3ccccc3O)CC2)c(C)o1,0.7,4.3,-2.7,nt,-0.6
O=C(CSc1nnc(CNc2cccc(Cl)c2)o1)OC1CCCCC1,-1.2,30.2,1.3,80.1*,11.8
CN(C)C1=NCCN1CC1CCCC1,-0.9,-4.9,-2.1,nt,-9.7
CC1C(=O)N2CCCc3cc(NC(=O)c4ccccc4C(F)(F)F)cc1c32 (centres undefined),-1.9,10.2,-2.0,nt,0.2
Cc1ccc(C)c(C(=O)OCC(=O)N(C)c2ccccc2)c1,-1.6,-2.5,-0.4,nt,-0.9
Cc1ccc(Oc2nc3c(c(=O)n(Cc4ccccc4F)c(=O)n3C)n2C)cc1,1.2,8.4,1.0,94.0*,6.8
O=C(NNC(=O)C1CC(c2cccs2)=NO1)Nc1ccc(Cl)cc1 (centres undefined),1.7,-11.5,-3.9,nt,-1.6
Cc1ccc(C(C)C)c(OCc2nc(-c3nonc3N)no2)c1,4.5,11.0,3.1,94.7*,5.9
SMILES,UPR CHOP act,VLA-4 inh,XBP1 UPR activ,CHOP inhibitor,Beta2AR agonist
Cc1ccc(-c2n[nH]c(=S)n2/N=C/C=C\c2ccccc2[N+](=O)[O-])cc1,-0.2,11.5,-0.9,90.6*,5.7
Cc1c(Cc2ccccc2)c(=O)n2c([nH]c3ccccc32)c1C#N,-1.3,4.6,-0.6,21.7,-9.4
CC1CCN(C(=O)Cn2c(=O)n(CCc3ccccc3)c(=O)c3ccccc32)CC1,-1.6,-7.5,-0.8,88.1*,6.3
Cc1csc(Nc2cccc3ccccc23)n1,1.7,-0.8,1.8,6.0,-9.4
Cc1ccc(N(CC(O)CON=C2c3ccccc3-c3ccccc32)S(C)(=O)=O)cc1 (centres undefined),-0.8,-8.0,-2.7,91.1*,1.0
COc1ccc(/C=C2\SC(c3ccc(C)cc3)=NC2=O)cc1OC,-0.9,-24.8,3.9,37.1,-12.8
CC(=O)Nc1cccc(C(=O)/C=C/c2ccc(Br)cc2)c1,6.8,22.7,13.1,-45.5,66.8*
CCc1ccc2c(c1)C1(C(=O)N2)N2CCCC2C(C(=O)c2ccc3ccccc3c2)C12C(=O)Nc1ccccc12 (centres undefined),2.7,17.5,11.8,105.8*,25.5
COc1ccnc2c1c(=O)n(Cc1ccc(Cl)cc1)c(=O)n2C,-0.7,-16.7,-0.4,nt,1.8
O=C(CSc1cccc[n+]1[O-])Nc1ccccc1Oc1ccccc1,107.8*,-6.2,14.9,-87.2,-5.5
O=C(COC(=O)c1ccc([N+](=O)[O-])o1)Nc1ccc(N2CCOCC2)cc1,-0.1,-4.4,2.5,nt,8.5
O=C(OCC1OC(n2ccc(=O)[nH]c2=O)C2OC12)c1ccccc1 (centres undefined),nt,nt,nt,nt,4.2
O=C(Nc1nnc(-c2ccc3c(c2)CCCC3)o1)c1ccccc1,-2.9,10.4,-2.1,100.5*,4.4
CCCCN(C(=O)C1=CC=CN2CCS(=O)(=O)N=C12)c1ccccc1,0.7,nt,3.4,nt,2.4
COc1ccc(-c2csc(Nc3ncccc3C)n2)cc1OC,3.3,9.6,6.6,-20.9,6.0
Cc1ccc(NC(=O)Nc2nc(-c3ccc(C)s3)cs2)cc1,2.7,11.9,4.9,86.3*,-2.2
O=C(c1ccccc1F)N1CCN(c2cccc(C(F)(F)F)c2)CC1,0.5,9.7,-1.0,73.7*,6.0
Fc1ccc(-n2c(Cc3ccccc3)nnc2SCc2nc(-c3cccs3)no2)cc1,0.1,8.1,-2.6,75.2*,-1.9
CCC(=O)N1CCc2cc(S(=O)(=O)CCC(=O)N(C)c3ccc(OC)cc3OC)ccc21,3.7,8.5,2.5,nt,-5.8
COc1cc2c(cc1NC(=O)COC(=O)c1ccc(C(C)(C)C)cc1)oc1ccccc12,1.4,5.5,20.4,78.2*,-3.8
CCCOc1ccc(-c2nnc(-c3ccco3)o2)cc1,-4.8,1.6,-5.8,15.2,-2.5
CCOC(=O)c1ccc(NC(=O)CCc2nc(-c3ccccc3Cl)no2)cc1,-0.4,-3.1,0.2,81.2*,-12.8
CCCn1c(O)c(C=Nc2ccccc2)sc1=S,5.1,-4.8,1.0,87.0*,-1.4
Cc1ccc(C(=O)Nc2ccccc2[N+](=O)[O-])cc1S(=O)(=O)N1CCOCC1,0.5,6.2,-7.9,nt,6.8
Cc1ccccc1N1CCN(Cc2cccc(C(=O)O)c2)CC1,-0.3,-1.3,-1.2,17.1,0.0
O=C(CSc1nnc(Cc2csc(Nc3cccc(Cl)c3)n2)o1)N1CCc2ccccc21,-2.4,16.1,-1.2,89.4*,5.6
C/C(N)=C(/C#N)C(=O)COC(=O)c1ccc(NC(N)=O)cc1,-1.0,-2.0,-2.3,-11.8,-15.6

# Source: PubChem BioAssay (several laboratories)
